Results from the RNAGym collection of RNA variant scans (doi:10.1126/science.aae0568).
Variants at the floor of the assay were thinned out.

B1: tRNA (parent)
chain: GUUCCGUUGGCGUAAUGGUAACGCGUCUCCCUCCUAAGGAGAAGACUGCGGGUUCGAGUCCCGUACGGAACG

Variants of: B1
Assay: yeast fitness relative to wild type (ratio to wild type); higher = fitter; tRNA-Arg(CCU), competitive growth, 37 C, YPD
Method in brief: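 Variants of the tRNA-Arg(CCU) gene were chemically synthesised with a 3% per-site mutation rate across 69 sites and placed at the native genomic locus in Saccharomyces cerevisiae. Six parallel replicates of the pooled strains were competed in YPD at 37°C for 24 hours, and gene amplicons from the start and end populations were read by 100-nucleotide paired-end sequencing. Darwinian fitness relative to wild type was derived from changes in genotype frequencies. Genotypes required ≥ 100 starting reads, and estimates < 0.5 were set to 0.5.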

Variant	yeast fitness
C4A A20C G50C A65C	≤ 0.5
U3G G25A A45C A69U	0.814
C4A C5A A20U A69C	0.551
C4A A14U C31U A40U G41C A45C A69C	0.599
C4A A45C U47A	0.708
C4A A21G C60U	0.544
C4A C5U C22U C34A C49U C62U	≤ 0.5
C4A C5G U8A C30A G67C	≤ 0.5
C4A C5A C29U G51C	≤ 0.5
C4A C5U U8C U64A	≤ 0.5
C4A C5U	0.837
C4A C5A	0.752
C4A C5U G17A	≤ 0.5
C4A C5U C11G C30A	≤ 0.5
C4A A57C C62U	≤ 0.5
U3G C66A	0.591
U3G C66G	0.712
U3G U8A C31A C49A	≤ 0.5
U3G U16C G48U	0.633
U3G G44C	0.739
C4A A20U	0.707

Variant	yeast fitness
C4A A14U C27U U28A	0.859
C4A A21G G51A A69G	≤ 0.5
U3G U7A G9A	≤ 0.5
C4A A15G G17A C30G G48A U53C C62U	≤ 0.5
U3G U8C C33U C66A	≤ 0.5
C4A A15G G17A U32C C62A A69U	≤ 0.5
C4A A20G C34G C66U	≤ 0.5
C4A C5U G58C U64A	0.572
U3G G39A A40G A57U C66U	≤ 0.5
C4A A40U A43U A70U	≤ 0.5
U3G U16A A45U A70G	≤ 0.5
U3G U53G	0.587
C4A A36G	0.87
C4A C5A A15G U19C	≤ 0.5
C4A A36G G58C	0.565
C4A A65G A69U	0.617
U3G U13A U16A	0.65
U3G G18A	0.694
C4A C5A C30A C31U C33A A45U	≤ 0.5
C4A A20U C34G C55G C60A	≤ 0.5
C4A A14C U26C A36G A65U	≤ 0.5

Variant	yeast fitness
C4A A15C A70U	≤ 0.5
U3G G17A C27G C33U A45G	≤ 0.5
U3G U13C C33A A42U C49U C55A	≤ 0.5
C4A C5U C24G A45U C66U	≤ 0.5
U3G G6A A14G G38C G41C A57C	0.62
C4A A14U C34G G56C	≤ 0.5
C4A A20U C29G C49G G63C	≤ 0.5
C4A A15G	0.844
U3G U35G A40C G48A C60U U64G A65U A69C	≤ 0.5
C4A C5U C22U C49U	≤ 0.5
C4A A20U G23A C66U	≤ 0.5
U3G U47G C60G	0.503
C4A A20U G44C C60A	≤ 0.5
C4A A40C C49G C60G	≤ 0.5
C4A A21C U54A	≤ 0.5
U3G G44C C55G	≤ 0.5
C4A A21C A70C	≤ 0.5
C4A A45C U47A A70G	≤ 0.5
U3G U16C C29G	≤ 0.5
C4A A20G G44C A45G C61U	≤ 0.5
U3G U16G A21G C29A U32C C33U C34A	0.788

Variant	yeast fitness
U3G U16A	0.938
C4A A20U U32C A43U	≤ 0.5
C4A A57U	0.714
C4A A15G C33G C60A	≤ 0.5
C4A A21G C49G G63C	0.538
C4A C5A A20U C31U C49U	≤ 0.5
C4A A14U C29U G68A	≤ 0.5
C4A A21G C33U G51C	≤ 0.5
C4A C5U G17A C30U G68C	≤ 0.5
C4A A14U C30A G67C	≤ 0.5
U3G U26A C29A C34A G38A G67C	0.712
C4A A21C G39C C49G	0.511
C4A A14C G41A G48C C55A A65C	0.556
C4A A70C	0.993
U3G U8C C24A C30U	≤ 0.5
U3G G6A G17C C31G	≤ 0.5
C4A A42U	0.716
U3G G9C C33G C46U	≤ 0.5
C4A A15C C27G C62G	≤ 0.5
U3G G6A A15G C34A A70G	≤ 0.5
C4A C5G A20G U54A C62U	≤ 0.5
